Measurements reported in ChEMBL document CHEMBL4270574, “Methotrexate prodrugs sensitive to reactive oxygen species for the improved treatment of rheumatoid arthritis” (Eur J Med Chem, 2018).
In brackets after ≈: the same amount, converted by molar mass. Activity calls are given as the source filed them. No cut-off for these calls is given here.

What was measured:
[1] = Half life in 20% DMSO/PBS at 100 uM at 37 degC at pH 7.4 by RP-UPLC-MS analysis; assay type: physicochemical
In short: (§1)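 Prodrug at 100 µM in 20% DMSO/PBS (pH 7.4) with diclofenac internal standard was incubated at 37 °C with shaking, with H2O2 at 0.25–10 mM or PBS only (stability control). Samples were taken from 5 min to 24 h. Percent remaining compound and MTX formation were read by RP-UPLC at 306 nm. Runs were in triplicate and t1/2 is given ± SD.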

[2] = Chemical stability in pH 7.4 PBS buffer after 24 hrs by RP-UPLC-MS analysis; assay type: physicochemical; conditions: pH 7.4, 24 h; in short: as §1
[3] = Prodrug activation in 20% DMSO/PBS assessed as 5 mM H2O2-mediated methotrexate formation by measuring prodrug half life at 100 uM at 37 degC, pH 7.4 by RP-UPLC-MS analysis; assay type: physicochemical; conditions: buffer, pH 7.4, 100 µM; in short: as §1
[4] = Prodrug activation in 20% DMSO/PBS assessed as 0.5 mM H2O2-mediated methotrexate formation by measuring prodrug half life at 100 uM at 37 degC, pH 7.4 by RP-UPLC-MS analysis; assay type: physicochemical; conditions: buffer, pH 7.4, 100 µM; in short: as §1
[5] = Half life in human plasma at 37 degC at pH 7.4 by RP-UPLC-MS analysis; assay type: ADME, cell-free
In short: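 Reconstituted freeze-dried human plasma was diluted 1:1 with PBS (pH 7.4) and preincubated for 10 min at 37 °C. Compound was added from a 1 mg/mL DMSO stock and incubated at 37 °C. Samples at 0, 0.5, 1, 2, 4 and 8 h were quenched in ice-cold MeCN, centrifuged, and the supernatant analyzed by RP-UPLC-MS. t1/2 is from triplicates ± SD.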

[6] = Apparent intrinsic clearance in human liver microsomes at 37 degC at pH 7.4 by RP-UPLC-MS analysis; assay type: ADME, microsome; conditions: read-out: CLH(app)
In short: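 Pooled human liver microsomes in PBS were preincubated for 10 min at 37 °C. Compound was added from a 10 mM DMSO stock, then NADPH from a 30 mM stock, with a no-NADPH control. Aliquots taken at 0–40 min were quenched in ice-cold MeCN, centrifuged and analyzed by UPLC-MS. CL'int was derived from the in vitro t1/2 scaled by 45 mg microsomes/g liver and 20 g liver/kg body weight.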

[7] = Thermodynamic solubility in pH 7.4 PBS buffer at 2 mg sonicated for 10 mins followed by incubation at 20 degC for 15 hrs by RP-UPLC-MS analysis; assay type: physicochemical; conditions: read-out: Therm_solubility
In short: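 Solid (2 mg) in 1 mL PBS (pH 7.4) was sonicated, shaken for 15 h at 20 °C and centrifuged. The supernatant was diluted 1:5 in DMF and quantified by RP-UPLC-MS against a 25–125 µg/mL calibration curve. Results are at least three measurements ± SD.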

Mus musculus [8] = test: Anti-arthritic activity in DBA/1J mouse model of collagen-induced arthritis inflammation assessed as reduction in fore limb swelling at 8.3 mg/kg, ip administered daily for 14 days starting from day 27 post disease onset and measured 3 times per week from day 18 to 40 […]; assay type: functional, organism-based
In short: (§2)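 Male DBA/1J mice (8–9 weeks) were immunized intradermally near the tail base with 100 µg chicken type II collagen in CFA on day -1, with a 50 µg boost on day 21. From day 27 they received daily i.p. dosing in 2% DMSO/PBS for 14 days (n = 8/group). Blinded scoring ran three times weekly, day 18–40, at 0–15 per limb (maximum 60). Mice scoring above 45 were removed. Results are mean ± SEM, tested by one-tailed Mann–Whitney.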

Mus musculus [9] = test: Toxicity in DBA/1J mouse model of collagen-induced arthritis inflammation assessed as reduction in body weight at 8.3 mg/kg, ip administered daily for 14 days starting from day 27 post disease onset; assay type: organism-based; conditions: in vivo, 336 h
[10] = Chemical stability in pH 7.4 PBS buffer by RP-UPLC-MS analysis; assay type: physicochemical; in short: as §1
Mus musculus [11] = test: Anti-arthritic activity in DBA/1J mouse model of collagen-induced arthritis inflammation assessed as reduction in fore limb swelling at 7 mg/kg, ip administered daily for 14 days starting from day 27 post disease onset and measured 3 times per week from day 18 to 40 […]; assay type: functional, organism-based; in short: as §2
[12] = Chemical stability in 20% DMSO/PBS at 100 uM at 37 degC after 60 mins in presence of 10 mM H2O2 by RP-UPLC-MS analysis; assay type: physicochemical; conditions: buffer, 1 h; in short: as §1
[13] = Chemical stability in 20% DMSO/PBS at 100 uM at 37 degC after 60 mins in absence of H2O2 by RP-UPLC-MS analysis; assay type: physicochemical; conditions: buffer, 1 h; in short: as §1
Mus musculus [14] = test: Toxicity in DBA/1J mouse model of collagen-induced arthritis inflammation assessed as reduction in body weight at 7 mg/kg, ip administered daily for 14 days starting from day 27 post disease onset; assay type: organism-based; conditions: in vivo, 336 h

## CN(Cc1cnc2nc(N)nc(N)c2n1)c1ccc(C(=O)N[C@@H](CCC(=O)N2CCSC2=O)C(=O)O)cc1
[1]
  half-life at 100 µM: 116 h
[2]
  Stability: Stable
[3]
  t1/2: 1.7 h
[4]
  t1/2: 16.5 h
[5]
  half-life: 7 h
[6]
  CLint scaled: 1.4 mL/min/kg
[7]
  solubility thermodynamic at 15 h: 400 µg/mL (≈ 741 µM)
Mus musculus [8]
  Activity: Active
Mus musculus [9]
  Activity: Non-Toxic

## CN(Cc1cnc2nc(N)nc(N)c2n1)c1ccc(C(=O)N[C@@H](CCC(=O)O)C(=O)N2CCSC2=O)cc1
[10]
  Stability: Unstable

## CN(Cc1cnc2nc(N)nc(N)c2n1)c1ccc(C(=O)N[C@@H](CCC(=O)O)C(=O)O)cc1 [METHOTREXATE]
Mus musculus [11]
  Activity: Active
[12]
  Stability: Stable
[13]
  Stability: Stable
Mus musculus [14]
  Activity: Toxic
